We go through 26 compounds from publication PMC4518544 (Journal of medicinal chemistry, 2015).

Data set [1] concerns the target T1, Grp94 (Canis lupus familiaris, UniProt P41148). Briefly: FP competition binding assay, Grp94. Details: species or system Canine. The conditions noted are these: for diminished potency for Grp94 on substitution of N3 with C: relative to 18a and 18c; for decrease in affinity for Grp94 of N3-substituted compounds: compared to the N9-series; for Hsp90α/Grp94: ratio of IC50 values, Table 4; for decrease in Grp94 activity on linker substitution: relative to S-linked 9g.

A further data set concerns HER2. The data set is described as follows: Immunoblotting of HER2 in SKBr3 cells. Type of data set: cell-based. The gist of the method:
(§1)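 SKBr3 cells were treated 24 h with DMSO or test compound and lysed in RIPA buffer (pH 7.4) with protease inhibitors. Protein was measured by BCA, and 5–50 μg was run on SDS–PAGE and transferred to nitrocellulose. Blots were probed for HER2 (1:500), Hsp70 (1:2500), cleaved PARP (1:2500) and β-actin (1:3000), then HRP secondary, ECL and film, with densitometry. Triplicate experiments.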
For orientation: In western blotting, separated proteins are transferred to a membrane and probed.

A further data set has as its system Hsp70. The data set is described as follows: Immunoblotting of Hsp70 in SKBr3 cells. The class given is cell-based. The gist of the method:
as §1

For the next data set, the system named is cleaved PARP. Briefly: Immunoblotting of cleaved PARP in SKBr3 cells. The class given is cell-based. The conditions noted are these: 100 μM. The gist of the method: as §1
Another data set has as its system SKBr3 cells. Briefly: CellTiter-Glo cell viability assay. Type of data set: cell-based. The conditions noted are these: 100 μM, 72 h. The gist of the method:
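SKBr3 cells were grown in McCoy's 5A with 10% FBS at 37 °C under CO2, then treated 72 h with vehicle or test compound in quadruplicate wells. Viable cells were measured by CellTiter-Glo ATP luminescence. Points are means, n = 4.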
For orientation: Cellular ATP, detected with luciferase, serves as a proxy for viable cell number.

Data set [2] deals with HER2-overexpressing SKBr3 cells. Conditions: cited from earlier work.
For a further data set, the target named is Hsp90α (Homo sapiens, UniProt P07900). The data set is described as follows: FP competition binding assay, Hsp90α.
A further data set concerns the target Hsp90β (Homo sapiens, UniProt P08238). Briefly: FP competition binding assay, Hsp90β.
A further data set deals with scanEDGE 97 kinase panel. Briefly: scanEDGE kinase competition binding panel. Conditions: 10 μM. The gist of the method:
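Competition binding panel. Kinase, biotinylated-ligand streptavidin beads and test compound (from 40× DMSO stocks) were incubated 1 h at room temperature in binding buffer with 6 mM DTT. Beads were washed and eluted 30 min with 0.5 μM free ligand. Eluted kinase was measured by qPCR.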

For a further data set, the system named is TLR9. Briefly: TLR9 assay in transfected HEK 293T cells. Type of data set: cell-based. The conditions noted are these: 24 h treatment. In outline: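 HEK 293T cells were transfected with HA-tagged human TLR9 and split onto chamber slides 24 h later, then treated 24 h at varying concentrations. Cells were fixed (4% paraformaldehyde, 20 min), permeabilized (0.1% Triton X-100, 10 min) and blocked (3% BSA, 30 min). Staining used anti-HA (1:250, 1 h) or normal rabbit IgG, then Cy3 anti-rabbit (1:400), with DAPI mounting. Confocal imaging; fluorescence intensity was normalized to cell number.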

In data set [3] the test system is CpG induced TNF-α production. Briefly: TNFα ELISA, Raw264.7 cells stimulated with CpG. Type of data set: cell-based, mouse. Conditions: 18 h treatment. (In general: In an ELISA, binding on a coated surface is turned into a signal by an enzyme label.)
Data set [4] has as its system TNFα production in cells stimulated by LPS. The data set is described as follows: TNFα ELISA, Raw264.7 cells stimulated with LPS. The conditions noted are these: Hsp90-mediated effect. The class given is cell-based, mouse.
The test system of data set [5] is IGF-II secretion by differentiated myoblasts. The data set is described as follows: C2C12 differentiation and IGF-II secretion assay. Conditions: 24 h treatment. Type of data set: cell-based, mouse. In outline:
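C2C12 mouse myoblasts kept in DMEM with 10% FBS. Differentiation was induced by switching to DMEM with 2% horse serum (36–48 h). After the switch, cells were treated 24 h. Medium was incubated overnight at 4 °C in anti-IGF-II-coated ELISA wells, then detected with biotinylated anti-IGF-II, HRP-streptavidin and TMB. Read at 450 nm and quantified against a recombinant IGF-II standard curve.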

Another data set in a line: Aqueous solubility. Conditions: water. The class given is physicochemical.
In data set [6] the target is T1, Grp94. Conditions: cited from earlier work.
The target of data set [7] is Grp94. The conditions noted are these: read-out: Kd for Grp94; cited from earlier work.

Entries after “also recorded” stand apart in the source; their conditions may differ. Where two headings read alike, the source gives them in different places.

T1 sequence (P41148 22-804): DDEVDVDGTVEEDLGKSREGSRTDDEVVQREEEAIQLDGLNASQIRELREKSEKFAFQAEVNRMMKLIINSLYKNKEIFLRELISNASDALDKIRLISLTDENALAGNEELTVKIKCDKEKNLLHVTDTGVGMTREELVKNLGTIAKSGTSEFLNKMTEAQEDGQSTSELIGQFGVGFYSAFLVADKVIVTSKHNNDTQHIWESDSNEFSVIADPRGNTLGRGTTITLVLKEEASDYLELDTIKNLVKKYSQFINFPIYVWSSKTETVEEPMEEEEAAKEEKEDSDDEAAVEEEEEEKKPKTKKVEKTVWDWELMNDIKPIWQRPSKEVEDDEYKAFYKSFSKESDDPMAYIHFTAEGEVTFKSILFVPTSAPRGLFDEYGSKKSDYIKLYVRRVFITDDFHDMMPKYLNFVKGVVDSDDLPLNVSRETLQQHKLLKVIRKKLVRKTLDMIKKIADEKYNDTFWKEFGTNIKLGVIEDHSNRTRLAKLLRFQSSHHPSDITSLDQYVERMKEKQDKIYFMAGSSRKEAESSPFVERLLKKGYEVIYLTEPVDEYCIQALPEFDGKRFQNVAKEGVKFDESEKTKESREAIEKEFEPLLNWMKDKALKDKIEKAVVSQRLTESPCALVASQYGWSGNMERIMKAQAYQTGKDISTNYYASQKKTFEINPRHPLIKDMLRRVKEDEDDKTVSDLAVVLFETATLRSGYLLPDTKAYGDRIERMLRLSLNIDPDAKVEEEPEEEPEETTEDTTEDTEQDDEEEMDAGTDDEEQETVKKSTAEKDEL
Chain of Hsp90β (P08238 whole entry): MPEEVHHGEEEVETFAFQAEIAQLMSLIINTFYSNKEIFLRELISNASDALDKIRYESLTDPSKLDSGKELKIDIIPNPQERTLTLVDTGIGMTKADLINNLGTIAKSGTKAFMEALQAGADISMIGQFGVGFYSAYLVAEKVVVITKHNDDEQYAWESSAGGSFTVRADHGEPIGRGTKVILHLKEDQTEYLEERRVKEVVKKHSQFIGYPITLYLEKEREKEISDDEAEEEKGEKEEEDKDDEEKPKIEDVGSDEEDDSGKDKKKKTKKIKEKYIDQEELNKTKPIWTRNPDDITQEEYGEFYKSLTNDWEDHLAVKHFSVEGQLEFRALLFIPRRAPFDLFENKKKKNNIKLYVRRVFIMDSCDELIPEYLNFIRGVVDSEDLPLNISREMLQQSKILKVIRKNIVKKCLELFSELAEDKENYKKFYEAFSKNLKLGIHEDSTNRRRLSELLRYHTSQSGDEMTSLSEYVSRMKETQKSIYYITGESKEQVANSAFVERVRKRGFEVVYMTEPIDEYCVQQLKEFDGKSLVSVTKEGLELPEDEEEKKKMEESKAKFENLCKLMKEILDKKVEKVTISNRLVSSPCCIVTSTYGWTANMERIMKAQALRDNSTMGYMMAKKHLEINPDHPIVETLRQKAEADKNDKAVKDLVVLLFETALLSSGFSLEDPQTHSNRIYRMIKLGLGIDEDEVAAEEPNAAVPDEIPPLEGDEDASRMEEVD

As usually defined, the IC50 is the concentration that gives 50% inhibition. For `C#CCCCn1cnc(N)c2nc(Sc3ccccc3OC)nc1-2` [9b′, 8-(2-Methoxyphenylthio)-3-(pent-4-ynyl)-3H-purin-6-amine], the IC50 on Grp94 [1] was above 100 µM.

`CC(C)NCCCn1c(Sc2cc(Cl)cc(Cl)c2)nc2c(N)nccc21` [18e, 2-((3,5-Dichlorophenyl)thio)-1-(3-(isopropylamino)propyl)-1H-imidazo[4,5-c]pyridin-4-amine]: the “diminished potency for Grp94 on substitution of N3 with C” value at Grp94 [1] was 5–8 fold.

For the compound `COC(=O)c1c(O)cc(O)c(Cl)c1CCc1nccn1Cc1ccccc1` [compound 3], in the data set on HER2 (SKBr3 cells, 100 μM), the HER2 level result is “possibly a slight reduction in HER2”. Further, the “effect in SKBr3 cells” value in the data set with HER2 (up to 10 μM) is “no effect”. For the same compound, the Hsp70 induction result with Hsp70 (100 μM) is “Hsp70 induction”. Further, the PARP cleavage result in the data set with cleaved PARP is reported as “minor PARP cleavage”. The cell viability result in the data set with SKBr3 cells is on record as “cellular toxicity”. The “antiproliferative effects against SKBr3 cells” value in data set [2] is “lacked antiproliferative effects”.

For the compound `C#CCCCn1cnc(N)c2nc(Sc3cc(Cl)c(Cl)cc3Cl)nc1-2` [9v′, 3-(Pent-4-ynyl)-8-(2,4,5-trichlorophenylthio)-3H-purin-6-amine], on Grp94 [1], the IC50 came out at 2.08 µM, the “decrease in affinity for Grp94 of N3-substituted compounds” value (from here on “decrease in affinity for Grp94”) was 10–400 fold and the Hsp90α/Grp94 is above 48 µM.

In the case of `C#CCCCn1cnc(N)c2nc(Sc3ccc(Cl)cc3Cl)nc1-2` [9g′, 8-(2,4-Dichlorophenylthio)-3-(pent-4-ynyl)-3H-purin-6-amine], on Grp94 [1], the IC50 is 2.37 ± 0.79 µM, the “decrease in affinity for Grp94” value is 10–400 fold and the Hsp90α/Grp94 was above 210 µM.

For the compound `C#CCCCn1c(S(=O)(=O)c2ccc(Cl)cc2Cl)nc2c(N)ncnc21` [14b, 8-((2,4-Dichlorophenyl)sulfonyl)-9-(pent-4-yn-1-yl)-9H-purin-6-amine], the “decrease in Grp94 activity on linker substitution” value (shortened to “decrease in Grp94 activity”) at Grp94 [1] is on record as ~ 40 fold.

At Grp94 [1], `C#CCCCn1cnc(N)c2nc(Sc3cc(C)cc(C)c3)nc1-2` [9q′, 8-(3,5-Dimethylphenylthio)-3-(pent-4-ynyl)-3H-purin-6-amine] came in with an IC50 above 100 µM.

`C#CCCCn1cnc(N)c2nc(Sc3ccc(C)cc3C)nc1-2` [compound 4, 8-(2,4-Dimethylphenylthio)-3-(pent-4-ynyl)-3H-purin-6-amine] returned a half-maximal inhibitory concentration (IC50) at Hsp90α above 250 µM.

For the compound `CC(C)NCCCn1c(Sc2ccc(Cl)cc2Cl)nc2c(N)nccc21` [18d, 2-((2,4-Dichlorophenyl)thio)-1-(3-(isopropylamino)propyl)-1H-imidazo[4,5-c]pyridin-4-amine], at Grp94 [1], the “diminished potency for Grp94 on substitution of N3 with C” value is listed as 5–8 fold.

For the compound `C#CCCCn1c(Oc2ccc(Cl)cc2Cl)nc2c(N)ncnc21` [14c, 8-(2,4-Dichlorophenoxy)-9-(pent-4-yn-1-yl)-9H-purin-6-amine], the “decrease in Grp94 activity” value at Grp94 [1] is on record as 4–6 fold.

For `CC(C)NCCCn1c(Sc2cc3c(cc2N(C)C)OCO3)nc2c(N)ncnc21` [18g], at Grp94 [1], the “loss of affinity for Grp94 compared to PU-H71 (5)” value is on record as 10 fold and the “lower affinity for Grp94 compared to Hsp90α” value is on record as ~ 3 fold.

On to `C#CCCCn1cnc(N)c2nc(Sc3ccccc3Cl)nc1-2` [9a′, 8-(2-Chlorophenylthio)-3-(pent-4-ynyl)-3H-purin-6-amine], for which, at Grp94 [1], the half-maximal inhibitory concentration (IC50) amounted to 100 ± 10 µM and the “decrease in affinity for Grp94” value is listed as 10–400 fold.

In the case of `C#CCCCn1cnc(N)c2nc(Sc3cc(Cl)cc(Cl)c3)nc1-2` [9n′, 8-(3,5-Dichlorophenylthio)-3-(pent-4-ynyl)-3H-purin-6-amine], the IC50 on Hsp90β (read-out: IC50 Hsp90β, FP competition, Cy3B-GM probe) is above 100 µM; on Grp94 [1] (read-out: IC50 Grp94, FP competition, Cy3B-GM probe) it was 100 ± 8 µM. In addition, at Grp94 [1], the “decrease in affinity for Grp94” value is 10–400 fold.

For the compound `C#CCCCn1c(Cc2ccc(Cl)cc2Cl)nc2c(N)ncnc21` [14d, 8-(2,4-Dichlorobenzyl)-9-(pent-4-yn-1-yl)-9H-purin-6-amine], the “decrease in Grp94 activity” value at Grp94 [1] is listed as 4–6 fold.

Regarding `C#CCCCn1cnc(N)c2nc(Sc3ccccc3OC(F)(F)F)nc1-2` [9d′, 3-(Pent-4-ynyl)-8-(2-(trifluoromethoxy)phenylthio)-3H-purin-6-amine], the IC50 at Grp94 [1] was above 100 µM.

Broadly, the solubility is the dissolved amount per volume that the medium holds. With `CC(C)NCCCn1c(Sc2cc(Cl)cc(Cl)c2)nc2c(N)ncnc21` [18c, 8-((3,5-Dichlorophenyl)thio)-9-(3-(isopropylamino)propyl)-9H-purin-6-amine], at Grp94 [1], the “selectivity for Grp94 over Hsp90α/β” value is above 100 fold. Besides, the “interaction with kinase panel” value in the data set with scanEDGE 97 kinase panel is “inert”. For the same compound, the “expression of TLR9 in the post-ER compartment” value in the data set on TLR9 is on record as “dose-dependently inhibited”. The “CpG induced TNF-α production” value in data set [3] was “dose-dependently inhibited”. The “TNFα production in cells stimulated by LPS” value in [4] is listed as “lack of activity”. In addition, the “IGF-II secretion by differentiated myoblasts” value in data set [5] was “dose-dependently inhibited”. Moreover, the “steady-state levels of HER2 kinase” value with HER2 (HER2 overexpressing breast cancer cells, 24 h) is “reduced”. For the same compound, the Hsp70 induction result in the data set on Hsp70 (24 h) is given as “no Hsp70 induction; also recorded: did not modulate”. The compound further yielded a solubility in the data set “Aqueous solubility” above 10000 µg/mL. In addition, the “growth of SKBr3 cells” value in data set [2] is listed as “growth impairment”.

Regarding `C#CCCCn1cnc(N)c2nc(Sc3c(C)cc(C)cc3C)nc1-2` [9w′, 8-(Mesitylthio)-3-(pent-4-ynyl)-3H-purin-6-amine], at Grp94 [1], the IC50 was 20 ± 5 µM, the “decrease in affinity for Grp94” value was 10–400 fold and the Hsp90α/Grp94 was above 5 µM.

Take `C#CCCCn1cnc(N)c2nc(Sc3ccccc3CO)nc1-2` [9c′, (2-(6-Amino-3-(pent-4-ynyl)-3H-purin-8-ylthio)phenyl)methanol]: the 50% inhibitory concentration (IC50) on Grp94 [1] was above 100 µM.

`C#CCCCn1cnc(N)c2nc(Sc3cc(C)ccc3C)nc1-2` [9l′, 8-(2,5-Dimethylphenylthio)-3-(pent-4-ynyl)-3H-purin-6-amine]: the half-maximal inhibitory concentration (IC50) on Grp94 [1] is above 100 µM.

Take `C#CCCCn1cnc(N)c2nc(Sc3ccc(OC)cc3OC)nc1-2` [9j′, 8-(2,4-Dimethoxyphenylthio)-3-(pent-4-ynyl)-3H-purin-6-amine]: on Grp94 [1], the IC50 was above 100 µM.

Consider `CN(C)c1cc2c(cc1Sc1nc3c(N)nccc3n1CCNCC(C)(C)C)OCO2` [compound 22], for which, at Grp94 [6], the “lower affinity for Grp94 than for Hsp90α or Hsp90β” value was ~ 6 fold.

Consider `C#CCCCCn1c(Sc2cc(Cl)cc(Cl)c2)nc2c(N)ncnc21` [13b, 8-((3,5-Dichlorophenyl)thio)-9-(hex-5-yn-1-yl)-9H-purin-6-amine], for which the “decrease in potency for Grp94” value at Grp94 [1] (relative to 9n, chain length five to six carbons) is “approximately 3 fold”.

In general, Kd refers to the free concentration of one partner at which half of the binding sites on the other are occupied at equilibrium, for simple one-to-one binding. Turning to 5′-N-ethylcarboxamidoadenosine [NECA], the dissociation constant (Kd) on Grp94 [7] was 0.2 µM.

With `C#CCCCn1cnc(N)c2nc(Sc3cc(Cl)ccc3Cl)nc1-2` [9k′, 8-(2,5-Dichlorophenylthio)-3-(pent-4-ynyl)-3H-purin-6-amine], at Grp94 [1], the IC50 worked out at 35.3 ± 5 µM and the “decrease in affinity for Grp94” value is 10–400 fold.

Turning to `CC(C)NCCCn1cnc(N)c2nc(Sc3cc(Cl)cc(Cl)c3)nc1-2` [18c′, 8-((3,5-Dichlorophenyl)thio)-3-(3-(isopropylamino)propyl)-3H-purin-6-amine], at Grp94 [1], the “decrease in affinity for Grp94” value is 10–400 fold and the Hsp90α/Grp94 was above 39 µM.

As to `C#CCCCn1cnc(N)c2nc(Sc3cc(C(F)(F)F)ccc3Cl)nc1-2` [9m′, 8-(2-Chloro-5-(trifluoromethyl)phenylthio)-3-(pent-4-ynyl)-3H-purin-6-amine], the half-maximal inhibitory concentration (IC50) on Hsp90α, at Hsp90β and on Grp94 [1] was above 100 µM each time.
